The source of these data is ChEMBL document CHEMBL1140995, “Synthesis and biological evaluation of aminomethylphenol derivatives as inhibitors of the murine GABA transporters mGAT1-mGAT4” (Eur J Med Chem, 2008).

Test [1] has as its target T1, GABA transporter 4 (Mus musculus, UniProt P31650).
T1 sequence (P31650 whole entry): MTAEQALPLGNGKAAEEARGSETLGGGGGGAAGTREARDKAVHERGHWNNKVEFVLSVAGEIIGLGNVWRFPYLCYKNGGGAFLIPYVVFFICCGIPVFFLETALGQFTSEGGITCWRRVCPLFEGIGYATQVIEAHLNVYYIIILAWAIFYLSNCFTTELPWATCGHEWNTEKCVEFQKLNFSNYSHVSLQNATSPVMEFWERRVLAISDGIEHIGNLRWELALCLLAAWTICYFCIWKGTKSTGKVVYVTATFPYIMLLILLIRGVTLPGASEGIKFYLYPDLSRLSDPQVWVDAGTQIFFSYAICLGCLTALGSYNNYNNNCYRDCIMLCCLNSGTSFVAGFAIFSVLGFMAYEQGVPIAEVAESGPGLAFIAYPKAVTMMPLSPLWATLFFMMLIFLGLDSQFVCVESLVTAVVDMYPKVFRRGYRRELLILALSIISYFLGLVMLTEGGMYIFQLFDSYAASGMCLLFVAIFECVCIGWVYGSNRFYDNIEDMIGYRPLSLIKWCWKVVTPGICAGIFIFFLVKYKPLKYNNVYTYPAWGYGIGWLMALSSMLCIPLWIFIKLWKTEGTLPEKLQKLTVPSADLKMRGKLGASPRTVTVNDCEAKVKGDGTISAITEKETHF
As to the kind of experiment: Inhibition of [3H]GABA uptake at mouse GAT4 expressed in HEK cells. The class given is cell-based, HEK293.

In test [2] the target is Sodium- and chloride-dependent GABA transporter 1 (Mus musculus, UniProt P31648). As to the kind of experiment: Inhibition of [3H]GABA uptake at mouse GAT1 expressed in HEK cells. The class given is cell-based, HEK293.
The target in test [3] is T2, GABA transporter 2 (Mus musculus, UniProt P31651).
T2 sequence (P31651 whole entry): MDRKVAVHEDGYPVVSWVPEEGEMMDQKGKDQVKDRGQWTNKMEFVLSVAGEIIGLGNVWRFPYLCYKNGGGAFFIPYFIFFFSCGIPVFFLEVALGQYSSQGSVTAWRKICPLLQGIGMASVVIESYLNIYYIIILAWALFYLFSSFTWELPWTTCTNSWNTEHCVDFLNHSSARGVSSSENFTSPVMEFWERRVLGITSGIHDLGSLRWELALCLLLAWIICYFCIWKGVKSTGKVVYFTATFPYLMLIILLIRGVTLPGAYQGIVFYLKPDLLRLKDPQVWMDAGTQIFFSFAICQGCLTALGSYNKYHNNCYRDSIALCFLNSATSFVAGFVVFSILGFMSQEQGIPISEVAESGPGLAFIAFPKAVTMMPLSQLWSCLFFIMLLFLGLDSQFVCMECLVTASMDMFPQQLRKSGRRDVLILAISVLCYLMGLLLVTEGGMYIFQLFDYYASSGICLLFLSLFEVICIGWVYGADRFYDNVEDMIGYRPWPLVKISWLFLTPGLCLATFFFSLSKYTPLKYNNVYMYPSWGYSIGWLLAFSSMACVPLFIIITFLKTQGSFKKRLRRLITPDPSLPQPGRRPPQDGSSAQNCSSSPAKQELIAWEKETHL
Put plainly: Inhibition of [3H]GABA uptake at mouse GAT2 expressed in HEK cells. The test is classed as cell-based, HEK293. Summed up:
(§1)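 Stable mGAT2-HEK cells were trypsinized, PBS-washed, and suspended in Krebs-Tris pH 7.2 at about 200,000 cells/well. Cells were preincubated 25 min at 37 °C with compound (1% DMSO), then exposed to 20 nM [³H]GABA plus 20 nM unlabeled GABA for 10 min.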

Test [4] has as its target T3, GABA transporter 3 (Mus musculus, UniProt P31649).
T3 sequence (P31649 whole entry): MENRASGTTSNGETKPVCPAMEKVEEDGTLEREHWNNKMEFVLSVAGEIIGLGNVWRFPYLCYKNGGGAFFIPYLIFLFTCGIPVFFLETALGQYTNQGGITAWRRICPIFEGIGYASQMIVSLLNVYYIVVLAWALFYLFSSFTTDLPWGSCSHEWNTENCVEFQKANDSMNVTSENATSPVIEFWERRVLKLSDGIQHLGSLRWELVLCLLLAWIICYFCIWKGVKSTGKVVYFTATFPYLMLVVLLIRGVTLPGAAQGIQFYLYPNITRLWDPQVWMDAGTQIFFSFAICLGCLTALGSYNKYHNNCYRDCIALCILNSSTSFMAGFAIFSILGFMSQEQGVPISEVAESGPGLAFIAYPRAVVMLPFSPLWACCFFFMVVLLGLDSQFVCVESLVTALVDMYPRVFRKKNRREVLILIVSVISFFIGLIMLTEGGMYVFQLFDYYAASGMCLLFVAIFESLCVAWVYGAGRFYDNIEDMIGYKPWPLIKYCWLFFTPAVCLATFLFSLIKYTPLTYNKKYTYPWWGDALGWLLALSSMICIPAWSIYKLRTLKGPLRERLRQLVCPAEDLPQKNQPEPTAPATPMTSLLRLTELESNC
As to the kind of experiment: Inhibition of [3H]GABA uptake at mouse GAT3 expressed in HEK cells. The class given is cell-based, HEK293.

In test [5] the target is T4, GABA transporter 2 (Mus musculus) (UniProt P31651).
T4 sequence (whole entry): T2 sequence (P31651 whole entry)
As to the kind of experiment: Inhibition of [3H]GABA uptake at mouse GAT2 expressed in HEK cells assessed as remaining [3H]GABA uptake at 100 uM relative to control. The test is classed as cell-based. As to conditions: HEK293. In outline: as §1

Test [6] addresses T5, GABA transporter 4 (Mus musculus) (UniProt P31650).
T5 sequence (whole entry): T1 sequence (P31650 whole entry)
Put plainly: Inhibition of [3H]GABA uptake at mouse GAT4 expressed in HEK cells assessed as remaining [3H]GABA uptake at 100 uM relative to control. The test is classed as cell-based. To be noted: HEK293. In outline: (§2)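 Stably transfected HEK cells were trypsinized, washed in PBS, and resuspended in Krebs-Tris buffer pH 7.2 at about 100,000 cells/well. They were pre-equilibrated 25 min at 37 °C with compound in 1% DMSO, then given 8 nM [³H]GABA plus 32 nM unlabeled GABA for 4 min.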

The target in test [7] is T6, GABA transporter 3 (Mus musculus) (UniProt P31649).
T6 sequence (whole entry): T3 sequence (P31649 whole entry)
Put plainly: Inhibition of [3H]GABA uptake at mouse GAT3 expressed in HEK cells assessed as remaining [3H]GABA uptake at 100 uM relative to control. The test is classed as cell-based. As to conditions: HEK293. Summed up:
as §2

For test [8], the target named is Sodium- and chloride-dependent GABA transporter 1 (Mus musculus) (UniProt P31648). As to the kind of experiment: Inhibition of [3H]GABA uptake at mouse GAT1 expressed in HEK cells assessed as remaining [3H]GABA uptake at 100 uM relative to control. To be noted: HEK293. The class given is cell-based. In outline:
as §2

Molecules are shown by their SMILES.

Turning to `COc1ccc(C(OCCNCc2cccc(O)c2)(c2ccc(OC)cc2)c2ccc(OC)cc2)cc1`, the IC50 is 7.76 µM in test [1], 43.7 µM in test [2], 12.9 µM in test [3] and 9.55 µM in test [4] (read-out: pIC50 (converted)).
With `Oc1cccc(CNCCC(c2ccccc2)c2ccccc2)c1`, the IC50 in test [1] was 50.1 µM; in test [2] it was 87.1 µM; in test [3], 47.9 µM; in test [4] (read-out: pIC50 (converted)) it was 38 µM.
The like results for `COc1ccc(C(OCCNCc2ccc(OC)c(O)c2)(c2ccc(OC)cc2)c2ccc(OC)cc2)cc1` were, in that order, 14.5 µM, 25.7 µM, 20.9 µM and 8.91 µM.
The like results for `CCCCCCCCCCCCNCc1cccc(O)c1` were, in that order, 25.1 µM, 20.9 µM, 15.1 µM and 5.62 µM.
Regarding `COc1ccc(C(OCCNCc2ccc(F)c(O)c2F)(c2ccc(OC)cc2)c2ccc(OC)cc2)cc1`, the Activity in test [5] stood at 54%; in test [6], 82%. In addition, the figures for the IC50 in test [2] and in test [4] (read-out: IC50) were 85.1 µM and 10.2 µM, respectively.
With `Oc1ccccc1CNCCC=C(c1ccccc1)c1ccccc1`, the IC50 in test [1] was 14.8 µM; in test [2], 33.1 µM; in test [3], 14.5 µM; in test [4] (read-out: pIC50 (converted)), 7.76 µM.
With `COc1ccc(C(OCCNCc2ccccc2O)(c2ccc(OC)cc2)c2ccc(OC)cc2)cc1`, the IC50 was 16.2 µM in test [1], 26.9 µM in test [2], 11.7 µM in test [3] and 8.32 µM in test [4] (read-out: pIC50 (converted)).
For `Oc1ccccc1CNCCC(c1ccccc1)c1ccccc1`, in that order: 25.1 µM, 52.5 µM, 18.2 µM and 24.5 µM.
With `COc1ccc(C(OCCN2CCC[C@H](C(=O)O)C2)(c2ccc(OC)cc2)c2ccc(OC)cc2)cc1`, the Activity in test [5] was 56%.
`O=C(O)C1=CCCN(CCON=C(c2ccccc2)c2ccccc2)C1`: the IC50 is 851 µM in test [1], 0.148 µM in test [2], 631 µM in test [3] and 240 µM in test [4] (read-out: pIC50 (converted)).
The like results for `O=C(O)C1=CCCNC1` [GUVACINE] were, in that order, 25.7 µM, 13.5 µM, 490 µM and 25.7 µM.
Turning to `COc1ccc(C(OCCNCc2cc(F)c(O)c(F)c2)(c2ccc(OC)cc2)c2ccc(OC)cc2)cc1`, the Activity in test [7] was determined as 51%; in test [8], 59%; in test [5] it was 64%; in test [6], 67%.
As to `O=C(O)C1CCCN(CCC=C(c2ccccc2)c2ccccc2)C1` (configuration not stated), the IC50 in test [1] is 275 µM; in test [2] it was 0.692 µM; in test [3], 372 µM; in test [4] (read-out: pIC50 (converted)), 195 µM.
The like results for `Oc1cccc(CNCCC=C(c2ccccc2)c2ccccc2)c1` were, in that order, 20.9 µM, 28.8 µM, 17.8 µM and 7.94 µM.
For the compound `Cc1ccsc1C(=CCCN1CCC[C@@H](C(=O)O)C1)c1sccc1C` [TIAGABINE], the Activity amounted to 64% in test [7], 52% in test [5] and 73% in test [6]. In test [2], this compound gave an IC50 of 0.132 µM.
With `COc1ccc(C(OCCNCc2c(F)cc(F)c(O)c2F)(c2ccc(OC)cc2)c2ccc(OC)cc2)cc1`, the Activity came out at 56% in test [7], 87% in test [8], 89% in test [5] and 64% in test [6].
The like results for `Oc1c(F)cc(CNCCC=C(c2ccccc2)c2ccccc2)cc1F` were, in that order, 66%, 70%, 82% and 76%.
For the compound `COc1ccc(CNCCC=C(c2ccccc2)c2ccccc2)cc1O`, the IC50 is 22.9 µM in test [1], 18.6 µM in test [2], 19.5 µM in test [3] and 12 µM in test [4] (read-out: pIC50 (converted)).
Regarding `CCCCCCCCCCCCNCc1ccccc1O`, the IC50 in test [1] is 63.1 µM; in test [2], 58.9 µM; in test [3], 28.8 µM; in test [4] (read-out: pIC50 (converted)), 18.6 µM.
For `CCCCCCCCCCCCNCc1ccc(OC)c(O)c1`, in that order: 8.71 µM, 12.3 µM, 12.6 µM and 2.69 µM.
